Reference: article PMC11455621 (Structure (London, England : 1993), 2024)
Numbering of substitutions follows the chain as printed.

Assays:
HsFN3K [1] = molecular target: T1, HsFN3K (Homo sapiens, UniProt Q9H479); assay: Microscale thermophoresis; assay type: binding; conditions: MST
T1 sequence (Q9H479 1-309): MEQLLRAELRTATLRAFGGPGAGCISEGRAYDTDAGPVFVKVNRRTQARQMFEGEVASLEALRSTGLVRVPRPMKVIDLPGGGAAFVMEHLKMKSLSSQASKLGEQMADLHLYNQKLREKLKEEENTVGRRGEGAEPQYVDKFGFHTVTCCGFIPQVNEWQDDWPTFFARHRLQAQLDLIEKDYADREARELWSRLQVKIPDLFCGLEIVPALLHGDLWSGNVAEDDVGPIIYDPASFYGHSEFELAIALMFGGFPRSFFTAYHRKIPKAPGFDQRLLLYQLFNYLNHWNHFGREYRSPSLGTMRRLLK

HsFN3K D217A [2] = molecular target: T2, HsFN3K D217A (Homo sapiens, UniProt Q9H479, D217A); assay: Microscale thermophoresis; assay type: binding
T2 sequence (Q9H479 1-309 D217A): T1 sequence (Q9H479 1-309) with D217A

HsFN3K D234A [3] = molecular target: T3, HsFN3K D234A (Homo sapiens, UniProt Q9H479, D234A); assay: Microscale thermophoresis; assay type: binding; conditions: MST
T3 sequence (Q9H479 1-309 D234A): T1 sequence (Q9H479 1-309) with D234A

HsFN3K [4] = molecular target: T1, HsFN3K; assay: Differential scanning fluorimetry; assay type: binding; conditions: DSF; for Tm increase versus HsFN3K alone: single ligand 250 μM
HsFN3K D217A [5] = molecular target: T2, HsFN3K D217A; assay: Differential scanning fluorimetry; assay type: binding; conditions: DSF
HsFN3K D234A [6] = molecular target: T3, HsFN3K D234A; assay: Differential scanning fluorimetry; assay type: binding; conditions: DSF
HsFN3K W219A = molecular target: T4, HsFN3K W219A (Homo sapiens, UniProt Q9H479, W219A); assay: Differential scanning fluorimetry; assay type: binding; conditions: DSF
T4 sequence (Q9H479 1-309 W219A): T1 sequence (Q9H479 1-309) with W219A

HsFN3K H288A [7] = molecular target: T5, HsFN3K H288A (Homo sapiens, UniProt Q9H479, H288A); assay: Differential scanning fluorimetry; assay type: binding; conditions: DSF
T5 sequence (Q9H479 1-309 H288A): T1 sequence (Q9H479 1-309) with H288A

HsFN3K H291A [8] = molecular target: T6, HsFN3K H291A (Homo sapiens, UniProt Q9H479, H291A); assay: Differential scanning fluorimetry; assay type: binding; conditions: DSF
T6 sequence (Q9H479 1-309 H291A): T1 sequence (Q9H479 1-309) with H291A

HsFN3K H288A [9] = molecular target: T5, HsFN3K H288A; assay: ADP-Glo kinase kinetics, HsFN3K H288A; assay type: biochemical; conditions: H288A mutant vs WT HsFN3K
Summary of the method: (§1)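 E. coli BL21(DE3)-expressed human FN3K, MBP-His6 tag removed by TEV, at 0.5 μM. Reaction: 200 μM ATP, 10 mM MgCl2, 0–100 μM DMF, room temperature. Time points quenched with ADP-Glo reagent (40 min), then detection reagent (40 min). Luminescence converted to ADP by ATP-to-ADP conversion curves. v0 taken from the linear slope, then Michaelis–Menten fit. SEM from ≥2 independent experiments.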

HsFN3K H291A [10] = molecular target: T6, HsFN3K H291A; assay: ADP-Glo kinase kinetics, HsFN3K H291A; assay type: biochemical; conditions: H291A mutant vs WT HsFN3K
Summary of the method: as §1

[11] = molecular target: human Fructosamine-3-kinase (HsFN3K) (human) (UniProt Q9H479); assay: SEC
[12] = molecular target: human Fructosamine-3-kinase (HsFN3K) (human) (UniProt Q9H479); assay: intact protein LC-MS
HsFN3K WT = molecular target: T7, HsFN3K WT (Homo sapiens, UniProt Q9H479); assay: Direct substrate phosphorylation assay; assay type: biochemical; conditions: glycated lysozyme 2mg/mL, 1 hour at 25°C (Figure S6D)
T7 sequence (Q9H479 1-309): T1 sequence (Q9H479 1-309)
Summary of the method: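 Lysozyme glycated with ribose or glucose (1:1 molar, 3 or 28 days, 50°C). Reaction: 10 or 20 μM FN3K, 2 mg/mL glycated lysozyme, 5 mM HEPES pH 7, 5 mM MgCl2, 100 μM ATP, 1 h at 25°C. Quenched in Laemmli dye, run on SDS-PAGE, fixed in methanol/acetic acid. Stained with Pro-Q Diamond, destained in acetonitrile/sodium acetate pH 4, imaged at 602 nm […]. Coomassie restain for loading.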

Compound: Nc1ncnc2c1ncn2[C@@H]1O[C@H](COP(=O)(O)OP(=O)(O)OP(=O)([O-])[O-])[C@@H](O)[C@H]1O.[Na+].[Na+] [ATP, Adenosine-5-triphosphate disodium salt]
- Kd (HsFN3K [1]; read-out: binding affinity (KD) for ATP, fluorescently labeled HsFN3K WT, 25°C): 3.9 ± 3.4 µM
- Kd (HsFN3K D217A [2]; read-out: binding affinity (KD) for ATP, MST): 3.5 ± 2.3 µM
- binding of ATP and DMF (HsFN3K D234A [3]): impaired binding
- melting temperature (Tm) with ligand (HsFN3K [4]; HsFN3K WT, ligand 250 μM, apo Tm 56.9 ± 0.7°C): 63.2 ± 0.5 °C
- Tm increase versus HsFN3K alone (HsFN3K [4]; HsFN3K WT): ~ 6 °C
- ligand binding by Tm shift (HsFN3K D217A [5]): retained the ability to bind ATP
- Tm shift in the presence of ATP or DMF individually or together (HsFN3K D234A [6]): no observable Tm shift
- ligand binding by Tm shift (HsFN3K W219A): retained the ability to bind ATP
- ATP binding (HsFN3K H288A [7]): retained the ability to bind ATP
- ATP binding (HsFN3K H291A [8]): retained the ability to bind ATP

Compound: Nc1ncnc2c1ncn2[C@@H]1O[C@H](COP(=O)(O)OP(=O)(O)NP(=O)(O)O)[C@@H](O)[C@H]1O [AMP-PNP, adenylyl-imidodiphosphate]
- binding of ATP mimetic (HsFN3K [4]; HsFN3K WT (Figure S7)): readily bound to HsFN3K

Compound: O=C(CN1CCOCC1)[C@@H](O)[C@H](O)[C@H](O)CO [DMF, 1-Deoxy-1-morpholino-fructose]
- binding of DMF in the absence of ATP (HsFN3K [1]; HsFN3K WT, absence of ATP): did not bind DMF
- binding of DMF (HsFN3K D217A [2]; MST): lost the ability to bind DMF
- binding of ATP and DMF (HsFN3K D234A [3]): impaired binding
- substrate (DMF) engagement in presence of AMP-PNP (HsFN3K [4]; HsFN3K WT, AMP-PNP instead of ATP (Figure S7)): prevented substrate engagement
- melting temperature (Tm) with both ATP and DMF (HsFN3K [4]; HsFN3K WT, ATP+DMF 250 μM): 65.2 ± 0.6 °C
- Tm shift of ATP and DMF compared to ATP alone (HsFN3K [4]; HsFN3K WT, DMF added with ATP): ~ 2 °C
- Tm increase versus HsFN3K alone (HsFN3K [4]; HsFN3K WT): did not alter the Tm
- ligand binding by Tm shift (HsFN3K D217A [5]): lost binding to DMF
- Tm shift in the presence of ATP or DMF individually or together (HsFN3K D234A [6]): no observable Tm shift
- ligand binding by Tm shift (HsFN3K W219A): did not bind DMF
- Tm shift on DMF binding (HsFN3K H288A [7]): 0.6 °C
- Tm shift on DMF binding (HsFN3K H291A [8]): 3.6 °C
- increase of Km for DMF versus wildtype (HsFN3K H288A [9]): 3 fold
- increase of Km for DMF versus wildtype (HsFN3K H291A [10]): 3.5 fold

Compound: human Fructosamine-3-kinase (HsFN3K) (from UniProt Q9H479 1-309) (enzyme)
- stoichiometry N [11]: 2
- stoichiometry N [12]: 2

Compound: glycated lysozyme: crystallization grade lysozyme incubated with ribose or glucose; protein substrate of FN3K
- substrate phosphorylation (HsFN3K WT): able to phosphorylate
